High-throughput results: PubChem, several laboratories
HNF4A DNA FP: change in binding of human HNF4 alpha to DNA; 360,000 tested, 0.3% active; activity change, % at 10 µM; P41235; HNF4a-FITC DNA binding, fluorescence polarization, 1 h; AID 1224865; in the data active = activity change above about 30%, passing the limit was not always enough
Rpn11 block: blocks the human proteasome subunit Rpn11; O00487; human 26S proteasome, Ub4-pepOG fluorescence polarization; 20S core pre-blocked with epoxomicin; inhibition, % at 20 µM; AID 588493; 360,000 tested, 0.59% active;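 active = inhibition at 20 µM, scaled to each plate's controls, above about 33%, limit read from the data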
Target sequence (O00487 whole entry, looked up): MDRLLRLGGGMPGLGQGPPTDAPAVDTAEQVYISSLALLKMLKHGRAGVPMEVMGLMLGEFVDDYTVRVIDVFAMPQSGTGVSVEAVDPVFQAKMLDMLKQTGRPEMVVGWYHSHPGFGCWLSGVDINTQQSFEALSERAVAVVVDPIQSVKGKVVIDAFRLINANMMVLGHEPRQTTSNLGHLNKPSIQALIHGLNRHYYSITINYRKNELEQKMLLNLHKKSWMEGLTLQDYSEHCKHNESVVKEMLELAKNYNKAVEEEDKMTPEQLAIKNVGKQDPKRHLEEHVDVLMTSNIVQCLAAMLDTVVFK
TPT1 inh: C. albicans TPT1 enzyme inhibition; 300,000 tested, 0.81% active; AID 1962; recombinant caTPT1, FP RNA substrate dephosphorylation; inhibition, % at 5 µM;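 active = inhibition above the mean of all tested compounds plus 3 SD, set per screening campaign, cut at about 24% in these data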;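 also: plate controls were DMSO alone for no effect and ferristatin control at 100 nM for full effect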
IDE cell activ: boosts human insulin-degrading enzyme activity in HEK cells | FAbeta-B cleavage, fluorescence polarization; 0% vehicle, 100% cell-free pure enzyme wells | activation, % at 5.96 µM | P14735 | 340,000 tested, 0.073% active;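 active = activation above the mean of all tested compounds plus 3 SD, set per screening campaign, cut at about 17% in these data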
IDE inh: inhibits human insulin-degrading enzyme in HEK cells; 320,000 tested, 0.41% active; AID 434962; FAbetaB cleavage, fluorescence polarization; P14735; inhibition, % at 5.59 µM;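 active = percent inhibition above the average of all tested compounds plus 3 SD, set per screening campaign, cut at about 16% in these data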;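 also: IDE supplied by intact live HEK cells; FP after avidin binding of uncleaved biotin substrate so inhibition keeps polarization high; 0% = DMSO wells and 100% = 60 µM reference IDE inhibitor Ii1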
CSN inh: CSN deneddylation inhibition. Q92905. Purified CSN, SCF-Nedd8-OG deneddylation, fluorescence polarization. inhibition, % at 12.5 µM. 360,000 tested, 0.38% active;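 active = pattern-corrected inhibition above about 35%, with an unprinted fluorescence ratio check between 0.5 and 1.5, limit read from the data, passing the limit was not always enough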;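 also: 0% = enzyme with substrate and 100% = substrate without enzyme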
Target sequence (Q92905 whole entry, looked up, one chain of several): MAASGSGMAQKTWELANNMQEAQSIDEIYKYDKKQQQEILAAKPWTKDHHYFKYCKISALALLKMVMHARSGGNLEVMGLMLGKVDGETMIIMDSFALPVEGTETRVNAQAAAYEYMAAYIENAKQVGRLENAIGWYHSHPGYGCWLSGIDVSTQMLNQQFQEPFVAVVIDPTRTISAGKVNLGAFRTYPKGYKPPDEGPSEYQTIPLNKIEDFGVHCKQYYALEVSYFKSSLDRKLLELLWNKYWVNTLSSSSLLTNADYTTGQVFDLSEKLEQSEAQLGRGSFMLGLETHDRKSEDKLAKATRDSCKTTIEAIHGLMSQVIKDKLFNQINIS
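Assay system: purified human Csn5 enzyme expressed in HEK293T cells; measure: % inhibition; also added: SCFSkp2-Nedd8OG substrate at 10 nM final; technique: fluorescence polarization; times: reaction 90 min, room temperature; medium: Tris buffer pH 7.5, NaCl, DTT, Tween-20, trehalose, ovalbumin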
caTPT1 confirm: confirmation of Candida albicans TPT1 inhibitors; recombinant caTPT1, fluorescence polarization, RNase T1 coupled; 2,400 tested, 74% active; AID 2149; shares compounds with TPT1 inh; inhibition, % at 5 µM;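 active = inhibition above the primary screen limit, the mean inhibition of all tested compounds plus 3 SD, cut at about 25% in these data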
RNase T1 inh: counter-screen for TPT1 inhibitors: inhibitors of Aspergillus oryzae RNase T1 | shares compounds with TPT1 inh | RNase T1 cleavage, fluorescence polarization, 1536-well | inhibition, % at 5 µM | 2,400 tested, 83% active;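 active = inhibition above the solvent-only control well mean plus 3 SD, limit set per screening run, cut at about 23% in these data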;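 also: plate controls were DMSO wells with enzyme for no effect and wells without RNase T1 for full effect; inhibitors block cleavage so intact labeled substrate keeps polarization high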
Starred values were filed as active, the others as inactive; nt = no result shown; ! = not confirmed by another sample. Shown are actives, neighbours in structure and some others; about 1.7% of the full set was active somewhere.

SMILES	HNF4A DNA FP	Rpn11 block	TPT1 inh	IDE cell activ	IDE inh	CSN inh	caTPT1 confirm	RNase T1 inh
CCCCn1c(=O)c(C=Nc2ccc(Cl)cc2)c(O)n(Cc2ccco2)c1=O	-0.8	nt	12.1	-3.9	-4.3	7.5	nt	nt
CC(C)(C)c1cc(C=C(C#N)C#N)cc(C(C)(C)C)c1O	12.0	38.8	60.8*	2.0	3.0	9.0	82.3*	89.6*
O=C1NC(=O)C(=C/C=C/c2coc3ccc(Br)cc3c2=O)C(=O)N1	nt	nt	38.5*	nt	10.4	nt	nt	nt
Cc1ccc(-n2c(O)c(C=Nc3ccc(S(=O)(=O)N(C)C)cc3)c(=O)[nH]c2=O)cc1	-3.5	3.7	26.1*	-9.4	0.7	9.4	8.6	13.7
CCOC(=O)[C@]12Cc3cc(Cl)ccc3[C@H]1N(C1CCCCC1)C(=O)c1ccccc12	-4.3	nt	nt	nt	nt	-1.9	nt	nt
CC(C)n1c(=O)c(C=Nc2cccc([N+](=O)[O-])c2)c(O)n(CCc2ccccc2)c1=O	3.3	15.8	42.8*	-4.8	1.7	8.2	14.0	19.1
Cc1cccc(OP(N)(N)=O)c1C	-1.1	1.1	4.7	-3.1	0.4	115.3*	nt	nt
Cc1ccc(N=Cc2c(O)n(-c3ccc(C)cc3)c(=O)[nH]c2=O)cc1	0.5	2.5	1.8	-5.4	-1.5	-3.2	nt	nt
CN1CC(C(=O)c2ccccc2)C(C(=O)c2ccccc2)C1 (stereo unspecified)	-3.5	1.5	1.2	-7.2	-2.1	0.8	nt	nt
O=c1[nH]c2ccccc2n1C1CCN(C(c2cccc3ccccc23)c2nnnn2Cc2ccccc2)CC1 (stereo unspecified)	-2.1	7.3	nt	nt	nt	1.2	nt	nt
Cn1c(O)c(C=Nc2cccc(C(F)(F)F)c2)c(=O)n(C)c1=O	-2.5	-5.9	5.0	1.3	9.4	2.2	nt	nt
O=C(c1ccccc1)c1ccccc1N=Cc1c(O)[nH]c(=O)[nH]c1=O	3.7	-2.1	5.7	5.2	6.1	25.3	nt	nt
CN(C)c1ccc(C=C(C#N)C#N)cc1	-0.7	6.0	39.9*	6.3	-1.0	-12.1	47.7*	59.8*
Fc1cccc(-c2ccc3c(c2)CN(C(=S)NCCc2ccccc2)Cc2cnnn2-3)c1	1.3	5.7	nt	nt	nt	5.5	nt	nt
Cc1ccccc1-c1ccc2c(c1)C1c3c(-c4ccccc4)nnn3-c3ccccc3C(=O)N1CC2 (stereo unspecified)	1.0	-0.6	nt	nt	nt	1.8	nt	nt
C=C1C(=O)OC2CC3(C)OC3C3OC3C3=CC(OC3=O)C12 (stereo unspecified)	-4.6	-14.3	nt	nt	nt	2.1	nt	nt
CN1C(=O)C(=Cc2ccc(N3CCOCC3)o2)C(=O)N(C)C1=O	153.5	nt	135.6*	-21.4	11.0	142.3	147.9*	144.9*
O=C(COc1ccccc1)N1CCN(C2CCCC2)CC1	40.3*	3.2	-2.4	4.6	2.6	-1.4	nt	nt
Nc1c(C(=O)NCCN2CCOCC2)c2nc3ccccc3nc2n1Cc1ccccc1	-1.6	-5.3	6.6	3.4	5.1	3.1	nt	nt
CCN(CC)c1ccc(N=Cc2c(O)n(-c3ccc(OC)cc3)c(=O)[nH]c2=O)cc1	6.4	-80.0	56.2*	-1.4	-2.9	-37.4	-27.4	-17.5
CC(C)(C)n1nnnc1C(c1ccnc2ccccc12)N1CCC2(CC1)C(=O)NCN2c1ccccc1 (stereo unspecified)	-1.8	2.7	nt	nt	nt	123.2*	nt	nt
CCc1nn2c(=O)c(F)c(N3CCNCC3)nc2s1	-0.1	-5.8	nt	nt	nt	-3.6	nt	nt
O=C1NC(=O)C(=Cc2coc3ccccc3c2=O)C(=O)N1	-2.7	4.3	1.9	-3.1	-0.8	-2.6	nt	nt
CNS(=O)(=O)c1ccc(N=Cc2c(O)n(-c3cccc(C)c3)c(=O)[nH]c2=O)cc1	1.8	2.8	25.7*	-1.9	7.6	17.1	13.6	24.0*
CC(C)C[C@@H]1COc2cccc(N3CCN(C)CC3)c2S(=O)(=O)N1	0.6	nt	nt	nt	nt	-4.9	nt	nt
SMILES	HNF4A DNA FP	Rpn11 block	TPT1 inh	IDE cell activ	IDE inh	CSN inh	caTPT1 confirm	RNase T1 inh
O=C1NC(=O)N(Cc2ccccc2)C(=O)/C1=C\c1ccco1	0.1	29.2	65.8*	-7.8	2.8	27.4	16.7	22.5*
CCCCN1C(=O)/C(=C\c2ccco2)C(=O)N(CCc2ccccc2)C1=O	3.0	25.6	43.3*	0.7	3.6	21.1	5.5	8.9
O=Cc1c(C(=O)O)n(Cc2ccc(Cl)cc2)c2ccccc12	80.8*	nt	76.6*	-24.4	9.4	60.2*	174.1*	161.0*
CCOC(=O)[C@]12Cc3cc(OC)ccc3[C@H]1N(C(C)C)C(=O)c1cc(OC)ccc12	-7.8	nt	nt	nt	nt	-0.4	nt	nt
CCC(=O)c1ccc(OCC(=O)N2CCN(CC(=O)Nc3ccccc3C(F)(F)F)CC2)cc1	-4.2	3.9	nt	-3.0	2.5	-1.1	nt	nt
Cc1cccc(-n2c(/C=C/c3ccc([N+](=O)[O-])o3)nc3ccccc3c2=O)c1	150.5	nt	40.4*	1.6	-2.5	116.9	56.0*	52.2*
Cn1cccc1/C=C1/C(=O)NC(=O)N(Cc2ccc(F)cc2)C1=O	2.2	39.4	7.6	3.6	2.4	-0.2	nt	nt
CN1CCN(c2ccc(C=O)cc2)CC1	2.6	0.0	-1.5	4.0	6.3	2.9	nt	nt
C=CCNC(=S)/N=C/c1c(O)[nH]c(=O)[nH]c1=O	11.8	16.1	25.7*	4.1	4.5	9.1	14.2	22.9*
O=c1c(C=Nc2cccnc2Cl)c(O)n(CCCCl)c(=O)n1C1CCCCC1	27.7	nt	63.1*	-3.7	-1.2	49.5*	85.7*	99.2*
CCC1C2Cc3ccc(O)cc3C1(CC)CCN2C (stereo unspecified)	3.4	2.1	nt	4.6	nt	-1.9	nt	nt
C=CCN1C(=O)NC(=O)/C(=C/c2cccn2C)C1=O	0.1	3.7	51.5*	2.0	1.8	-3.4	4.7	8.3
O=[N+]([O-])c1ccc(N2CCOCC2)c2c1no[n+]2[O-]	-6.0	-55.6	nt	nt	nt	-7.1	nt	nt
NC1C2CN3CCN(C2)CC1(c1ccccc1)C3 (stereo unspecified)	75.1*	-16.6	-3.0	5.1	4.8	0.5	nt	nt
CCN1C(=O)C(=Cc2ccc(C)s2)C(=O)N(CC)C1=S	4.3	nt	31.4*	-4.3	-2.0	16.6	8.8	12.8
Nc1ccc2ccc3cccc[n+]3c2c1	-98.6	-218.1	-105.8	46.1*	-28.0	-76.0	nt	nt
CCCC1(CC(C)C)C(=O)NC(=S)NC1=O	0.5	-10.9	nt	3.3	nt	-3.4	nt	nt
